According to ChEMBL document CHEMBL1143955, “Synthesis and exploration of novel curcumin analogues as anti-malarial agents” (Bioorg Med Chem, 2008):
In brackets after ≈: the same amount, converted by molar mass. Activity calls are given as the source filed them. No cut-off for these calls is given here.

Tests used:
Format in all cases: functional, organism-based
Plasmodium falciparum [1] = test: Antimalarial activity against chloroquine-sensitive Plasmodium falciparum FCK2
In short: (§1)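 Sorbitol-synchronised P. falciparum cultured in RPMI 1640 with 10% human serum, 0.225% sodium bicarbonate and 0.01 mg/mL gentamicin. Infected red cells (1–2% parasitemia, ring stage) were used at 2% hematocrit with varying inhibitor concentrations (final DMSO ≤0.05%; 0.05% DMSO as solvent control), starting at early trophozoite and dosing up to day 4. Parasitemia was read by Giemsa microscopy, and IC50 was fitted by non-linear regression of relative % parasitemia versus log concentration.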

Plasmodium falciparum [2] = test: Antimalarial activity against chloroquine-resistant Plasmodium falciparum MP14; in short: as §1
Plasmodium falciparum [3] = test: Antimalarial activity against chloroquine-resistant Plasmodium falciparum MP14 in red blood cells as reduced parasitemia in [3H]hypoxanthine uptake assay
In short: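 Ring-stage synchronised parasites were used at 2–3% hematocrit and 1–2% initial parasitemia, in duplicate. Varying inhibitor concentrations (final DMSO ≤0.05%) were added in fresh medium every 24 h for 48 h. [3H]-hypoxanthine was then added for 36 h, and cells were harvested onto glass-fibre filters and read by scintillation counting. IC50 came from a non-linear regression fit of relative % parasitemia versus log concentration.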

Plasmodium falciparum [4] = test: Antimalarial activity against chloroquine-sensitive Plasmodium falciparum FCK2 in red blood cells as reduced parasitemia in [3H]hypoxanthine uptake; conditions: in the assay text read “by microscopic examination” for “in [3H]hypoxanthine uptake”

SMILES | IC50 (Plasmodium falciparum [1]) [µM] | MIC (Plasmodium falciparum [1]) [µM] | IC50 (Plasmodium falciparum [2]) [µM] | MIC (Plasmodium falciparum [2]) [µM] | Activity (Plasmodium falciparum [3]) | Activity (Plasmodium falciparum [4])
COc1cc(/C=C/c2cc(/C=C/c3ccc(O)c(OC)c3)n(-c3ccccc3)n2)ccc1O | 8.48 | 22.4 (≈ 9.87 µg/mL) | 9.1 | 25 (≈ 11 µg/mL) |  | 
COc1cc(/C=C/C(=O)CC(=O)/C=C/c2ccc(O)c(OC)c2)ccc1O [CURCUMIN] | 3.25 | 13.2 (≈ 4.86 µg/mL) | 4.21 | 14.4 (≈ 5.3 µg/mL) |  | 
COc1cc(/C=C/c2cc(/C=C/c3ccc(O)c(OC)c3)[nH]n2)ccc1O [CURCUMIN PYRAZOLE] | 0.48 | 3.9 (≈ 1.42 µg/mL) | 0.45 | 3.6 (≈ 1.31 µg/mL) |  | 
COc1cc(/C=C/c2cc(/C=C/c3ccc(O)c(OC)c3)n(-c3ccc(F)cc3)n2)ccc1O | 2.42 | 14.3 (≈ 6.56 µg/mL) | 2.1 | 12.9 (≈ 5.91 µg/mL) |  | 
COc1cc(/C=C/C(=O)CC(=O)/C=C/c2ccc(OC(C)=O)c(OC)c2)ccc1OC(C)=O | 2.34 | 14.9 (≈ 6.74 µg/mL) | 2.51 | 15.3 (≈ 6.92 µg/mL) |  | 
COc1cc(/C=C/C(=O)C(=Cc2ccccc2)C(=O)/C=C/c2ccc(O)c(OC)c2)ccc1O | 3.89 | 16.5 (≈ 7.53 µg/mL) | 4.12 | 17.2 (≈ 7.85 µg/mL) |  | 
COc1cc(/C=C/c2cc(/C=C/c3ccc(O)c(OC)c3)on2)ccc1O | 8.44 | 27.3 (≈ 9.98 µg/mL) | 7.92 | 25.3 (≈ 9.24 µg/mL) |  | 
COc1ccc(-n2nc(/C=C/c3ccc(O)c(OC)c3)cc2/C=C/c2ccc(O)c(OC)c2)cc1 | 22.6 | 35.8 (≈ 16.8 µg/mL) | 24.6 | 41.2 (≈ 19.4 µg/mL) |  | 
COc1cc(C=C(C(=O)/C=C/c2ccc(O)c(OC)c2)C(=O)/C=C/c2ccc(O)c(OC)c2)ccc1O | 0.92 | 5.2 (≈ 2.61 µg/mL) | 0.75 | 4.8 (≈ 2.41 µg/mL) |  | 
COc1cc(/C=C/c2cc(/C=C/c3ccc(O)c(OC)c3)n(-c3ccc(Cl)cc3Cl)n2)ccc1O | 4.65 | 21.8 (≈ 11.1 µg/mL) | 4.8 | 21.4 (≈ 10.9 µg/mL) |  | 
COc1ccc(/C=C/C(=O)CC(=O)/C=C/c2ccc(OC)c(OC)c2)cc1OC [TETRAMETHOXYCURCUMIN] | 7.86 | 29.6 (≈ 11.7 µg/mL) | 8.4 | 29.1 (≈ 11.5 µg/mL) |  | 
COc1cc(/C=C/c2cc(/C=C/c3ccc(O)c(OC)c3)n(-c3cccc([N+](=O)[O-])c3)n2)ccc1O | 0.87 | 4.9 (≈ 2.38 µg/mL) | 0.89 | 5.1 (≈ 2.48 µg/mL) | Active | Active
COc1cc(/C=C/C(=O)C(=Cc2ccc(O)cc2)C(=O)/C=C/c2ccc(O)c(OC)c2)ccc1O | 5.85 | 23.7 (≈ 11.2 µg/mL) | 5.36 | 23.1 (≈ 10.9 µg/mL) |  | 
